The source made the active and inactive calls. The rule behind the calls is not given here.
Experiments:
Jurkat [1] = experiment: Down regulation of BCL2 mRNA expression in human Jurkat cells at 25 uM measured after 24 hrs by RT-qPCR analysis relative to control; format: functional
How it was run: (§1)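 Jurkat cells were treated 24 h at 25 µM, and total RNA was extracted with TRI Reagent. 0.5 µg RNA was reverse transcribed with MMLV RT and random primers (22 °C 10 min, 42 °C 60 min). SYBR qPCR ran 40 cycles (95/59/72 °C) in duplicate with GAPDH as reference. Relative expression was calculated by the […] method from at least three independent experiments.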

Quadruplex DNA [2] = experiment: Binding affinity to human telomeric 23 G4 quadruplex DNA assessed as change in melting temperature at 10 molar equiv to DNA measured after 10 mins by circular dichroism melting analysis; format: nucleic-acid assay
How it was run: (§2)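 CD melting of folded DNA (G4 10 µM, duplex 15 µM) in 20 mM KCl, 5 mM KH2PO4 (pH 7.0), without and with 10 molar equivalents of ligand. Tm was taken from curve fitting, and ΔTm = Tm(DNA+ligand) − Tm(DNA). Runs were done in triplicate and averaged.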

Jurkat [3] = experiment: Down regulation of BCL2 expression in human Jurkat cells at 25 uM measured after 24 hrs by Western blot analysis relative to control; format: functional
How it was run: (§3)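 Jurkat cells treated 24 h at 25 µM were lysed in 50 mM Hepes pH 7.4, 50 mM NaCl, 1% Triton with protease inhibitors. Protein was quantified by Bradford and run on 10% SDS-PAGE to nitrocellulose. Blots were probed with anti-Bcl-2, anti-c-Myc and anti-β-actin and detected by ECL. Densitometry was normalised to β-actin and expressed as % of control; three independent experiments.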

HCT-116 = experiment: Cytotoxicity against human HCT116 cells assessed as reduction in cell viability measured after 48 hrs by combined MTT assay; format: functional, cell-based; details: HCT-116, 48 h
How it was run: (§4)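 Cells were seeded at 10^4/well (HDF 10^3), grown 24 h, then treated 48 h at 5–100 µM in 0.5% v/v DMSO. Read-outs were MTT (1 h, 37 °C, absorbance 550 nm; Jurkat handled by centrifugation) combined with trypan blue live/dead counting into a survival index versus untreated cells. IC50 came from nonlinear regression, n = 6 per experiment ×3 (n = 18), mean ± SEM.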

Jurkat [4] = experiment: Down regulation of c-MYC expression in human Jurkat cells at 25 uM measured after 24 hrs by Western blot analysis relative to control; format: functional; how it was run: as §3
HaCaT = experiment: Cytotoxicity against human HaCaT cells assessed as reduction in cell viability measured after 48 hrs by combined MTT assay; format: cell-based; how it was run: as §4
NHDF = experiment: Cytotoxicity against HDF cells assessed as reduction in cell viability measured after 48 hrs by combined MTT assay; format: cell-based; details: Homo sapiens; how it was run: as §4
Quadruplex DNA [5] = experiment: Binding affinity to synthetic c-MYC G4 quadruplex DNA up to 5:1 compound/DNA ratio by 1H-NMR analysis; format: nucleic-acid assay
How it was run: (§5)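 1H NMR titration of G4 DNA at 0.2 mM in H2O/D2O 9:1 containing 5 mM KH2PO4, 20 mM KCl, 0.2 mM EDTA (pH 7.0), with DPFGSE water suppression. Ligand aliquots from 20 mM deutero-DMSO stock were added in the tube up to 5:1 ligand/G4. Imino and aromatic proton shifts were monitored.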

Quadruplex DNA [6] = experiment: Binding affinity to synthetic Cy5-fluorescently labeled BCL2 G4 quadruplex DNA by microscale thermophoresis method; format: nucleic-acid assay
How it was run: (§6)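 MST with Cy5-labelled oligonucleotides annealed at 1 µM in 5 mM KH2PO4/20 mM KCl (pH 7.0), then diluted in the same buffer with 0.1% Tween. DNA was held at 40 nM. Ligand was serially diluted 1:2 from a 4 mM DMSO stock and mixed 1:1 with DNA, giving 5% final DMSO. Kd was derived from thermophoresis binding curves.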

Jurkat [7] = experiment: Induction of apoptosis in human Jurkat cells assessed as viable cells at 25 uM measured after 48 hrs by Annexin V-FITC/propidium iodide staining based flow cytometry (reference value: 97%); format: functional; details: read-out: Activity
[8] = Binding affinity to synthetic 20-mer hairpin duplex DNA assessed as change in melting temperature at 10 molar equiv to DNA measured after 10 mins by circular dichroism melting analysis; how it was run: as §2
Quadruplex DNA [9] = experiment: Binding affinity to synthetic c-KIT1 G4 quadruplex DNA assessed as change in melting temperature at 10 molar equiv to DNA measured after 10 mins by circular dichroism melting analysis; format: nucleic-acid assay; how it was run: as §2
Quadruplex DNA [10] = experiment: Binding affinity to synthetic Cy5-fluorescently labeled c-KIT1 G4 quadruplex DNA by microscale thermophoresis method; format: nucleic-acid assay; how it was run: as §6
MCF7 = experiment: Cytotoxicity against human MCF7 cells assessed as reduction in cell viability measured after 48 hrs by combined MTT assay; format: functional, cell-based; details: MCF7, 48 h; how it was run: as §4
Quadruplex DNA [11] = experiment: Binding affinity to human Cy5-fluorescently labeled telomeric 23 G4 quadruplex DNA by microscale thermophoresis method; format: nucleic-acid assay; how it was run: as §6
Jurkat [12] = experiment: Induction of apoptosis in human Jurkat cells assessed as late apoptotic cells at 25 uM measured after 48 hrs by Annexin V-FITC/propidium iodide staining based flow cytometry (reference value: 1.4%); format: functional
[13] = Binding affinity to synthetic Cy5-fluorescently labeled 20-mer hairpin duplex DNA by microscale thermophoresis method; how it was run: as §6
Jurkat [14] = experiment: Induction of apoptosis in human Jurkat cells assessed as early apoptotic cells at 25 uM measured after 48 hrs by Annexin V-FITC/propidium iodide staining based flow cytometry (reference value: 0.3%); format: functional
Jurkat [15] = experiment: Down regulation of c-MYC mRNA expression in human Jurkat cells at 25 uM measured after 24 hrs by RT-qPCR analysis relative to control; format: functional; how it was run: as §1
Jurkat [16] = experiment: Cytotoxicity against human Jurkat cells assessed as reduction in cell viability measured after 48 hrs by combined MTT and trypan blue staining based cell counting assay; format: functional; how it was run: as §4
Quadruplex DNA [17] = experiment: Binding affinity to synthetic BCL2 G4 quadruplex DNA up to 5:1 compound/DNA ratio by 1H-NMR analysis; format: nucleic-acid assay; how it was run: as §5
Jurkat [18] = experiment: Cytotoxicity against human Jurkat cells assessed as cell viability at 50 uM measured after 48 hrs by combined MTT and trypan blue staining based cell counting assay relative to control; format: functional; details: read-out: Activity; how it was run: as §4
Quadruplex DNA [19] = experiment: Binding affinity to synthetic c-MYC G4 quadruplex DNA assessed as change in melting temperature at 10 molar equiv to DNA measured after 10 mins by circular dichroism melting analysis; format: nucleic-acid assay; how it was run: as §2
A-375 = experiment: Cytotoxicity against human A375 cells assessed as reduction in cell viability measured after 48 hrs by combined MTT assay; format: functional, cell-based; details: A-375, 48 h; how it was run: as §4
Quadruplex DNA [20] = experiment: Binding affinity to synthetic Cy5-fluorescently labeled c-MYC G4 quadruplex DNA by microscale thermophoresis method; format: nucleic-acid assay; how it was run: as §6
Quadruplex DNA [21] = experiment: Binding affinity to synthetic BCL2 G4 quadruplex DNA assessed as change in melting temperature at 10 molar equiv to DNA measured after 10 mins by circular dichroism melting analysis; format: nucleic-acid assay; how it was run: as §2

CN(C)CCCn1cnc2c1ncn1c(NC(C)(C)C)c(-c3ccc(Cl)cc3)nc21 showed an Activity (Jurkat [1]) of 67%, a ΔTm (Quadruplex DNA [2]) of 2.4 °C and an Activity (Jurkat [3]) of 40%. For the same molecule, the IC50 (HCT-116) was > 100 µM, the Activity (Jurkat [4]) was 50% and the IC50 (HaCaT) was > 100 µM. The IC50 (NHDF) was 80 µM, the Activity (Quadruplex DNA [5]) was “Active” and the Kd (Quadruplex DNA [6]) was 60 µM. The viability at 25 µM (Jurkat [7]) was 0.5%, the ΔTm [8] was -0.5 °C and the ΔTm (Quadruplex DNA [9]) was 2.8 °C. For the same molecule, the Kd (Quadruplex DNA [10]) was 51 µM, the IC50 (MCF7) was > 100 µM and the Activity (Quadruplex DNA [11]) was “inactive”. For the same molecule, the Activity (Jurkat [12]) was 99%, the Activity [13] was “inactive” and the Activity (Jurkat [14]) was 0.5%. The Activity (Jurkat [15]) was 66%, the Activity (Jurkat [16]) was “Dose-dependent effect” and the IC50 (Jurkat [16]) was 17 µM. The Activity (Quadruplex DNA [17]) was “Active”, the viability at 50 µM (Jurkat [18]) was 25% and the ΔTm (Quadruplex DNA [19]) was 12.8 °C. The IC50 (A-375) was > 100 µM, the Kd (Quadruplex DNA [20]) was 26 µM and the ΔTm (Quadruplex DNA [21]) was 6.7 °C.

Reference: ChEMBL document CHEMBL4402513, “Bio-Inspired Dual-Selective BCL-2/c-MYC G-Quadruplex Binders: Design, Synthesis, and Anticancer Activity of Drug-like Imidazo[2,1-i]purine Derivatives” (J Med Chem, 2020)
